Test system: MS2 coat protein
Experiment: apparent Kd, MS2 coat protein; higher = weaker binding; RNA-MaP array; FMN 200 µM where present
Method in brief: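 Green signal was scaled to red-channel RNA signal and control-cluster median Fmax, and the apparent Kd was taken as the median of filtered per-cluster binding-curve fits. The binding series used SNAP-549-labelled MS2 coat protein from 0.7 or 1.5 nM, doubling to 3 µM, on designs transcribed by stalled E. coli RNA polymerase on Illumina sequencing-chip clusters. Each series ran without and then with constant ligand in 100 mM Tris-HCl pH 7.5, 80 mM KCl, 4 mM MgCl2, BSA, DTT, yeast tRNA and Tween-20.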

[1] = designed as: ON switch for flavin mononucleotide, no ligand
[2] = ligand present: flavin mononucleotide, designed as: ON switch for flavin mononucleotide
[3] = designed as: OFF switch for flavin mononucleotide, no ligand
[4] = ligand present: flavin mononucleotide, designed as: OFF switch for flavin mononucleotide

| Sequence | apparent Kd [1] | apparent Kd [2] | apparent Kd [3] | apparent Kd [4] |
| --- | --- | --- | --- | --- |
| AUUUAUUAGUAAGGAUAUACUAGCGAUUAGCUUGUAGAAGGUACAGUCUUAUGUAUAACAUGUUAACAUGAGGAUCACCCAUGU | 60.4 nM | 27.9 nM |  |  |
| AAUUUACAGGCAGGAUAUACAUGAGGAUCACCCAUGUAAUCAUAUGAUAUUUUUUUUGUAUGAGUGUAGAAGGGCCAAAUAAAA |  |  | 7.79 nM | 7.99 nM |
| CGUAGGAUCCAGAAGGCAUGAACAUGAGGAUCACCCAUGUCAAAAGACAUGAGGAUAUGGAUCCUACGAAAAGUGCGAAAGCAC | 19 nM | 5.55 nM |  |  |
| AGUACUACAGGAUAUACGAGGGAGGUCCACGUGAACCUUUUACAUGAGGAUCACCCAUGUAGAAGGGUAGUACA |  |  | 68.3 nM | 16.5 nM |
| UCUUUGUUUGUGAGGAUAUCGAUAAAAUGGAUUGUCGAGAAGGCACAUGAGGAUCACCCAUGUGUGGGACAGCA |  |  | 22.3 nM | 74.9 nM |
| GGUCUGAUAUGAGGAUAUGCUCAGGAUAACUGAGCAGAAGGCAUGUGAAAACAUGAGGAUCACCCAUGUGAUCAAUACAGACCA | 141 nM | 23.9 nM |  |  |
| CCGAAUAUGCAGGAUAUCGUAUCGGAGACGAUACGAGAAGGGCAAACAUGAGGAUCACCCAUGUUCCUUAACGG |  |  | 19.1 nM | 22.5 nM |
| UGGUACAUGAGGAUCACCCAUGUAAGAGCCCUCAUGCGAUGUAGAAGGAUUAUGCGAGUAGUGCAAUAGGAUAUACAUGAGUUU |  |  | 216 nM | 163 nM |
| ACAUGAGGAUCACCCAUGUUGAAUUAGGAUAUUUGACUGCACAUGAGGUUCACCCAUGUUCUACCGGAGAAGGGAUUAAUAAUU | 129 nM | 132 nM |  |  |
| UGUCGGAGCAGAGGAUAUCACAUGAGGAUCACCCAUGUAUGAACCAAUAGCUGGAAACAGCAAUGUAAGAAGGCUGCUCCGACA |  |  | 5.64 nM | 9.62 nM |
| GAGCUGUGAGGAUAUACAUGAGGAUCACCCAUGUUAAGGAAGUGGUGUAUAUUUUAGUGUAGAAGGCACUUAUU |  |  | 121 nM | 439 nM |
| AAGAAGUGAGGAUAUACGCGAACAAAAAAAAAAAAGAAAGCGUAGAAGGCACAUGAGGAUCACCCAUGUCAAAA |  |  | 26.1 nM | 27.3 nM |
| GGUGCCAUGUAGAAGGCAGAUCCGAUUCAGAUCUGAGGAUAUACAUGAGGAUCACCCAUGUAAAGGCACCGCACGAGAGUGCAA |  |  | 8.12 nM | 9.11 nM |
| ACAUGAGGAUCACCCAUGUUCACAUAGGAUAUUGAUUAUAUUGGUUAUAGAAUAGUUAUAAUGCUCAAGAAGGAUGCCAGUUGU | 11 nM | 8.94 nM |  |  |
| AAAAUGUGAGGAUAUCCGAAGGCGUCUGAUAGACGAGGCUAGGAGAAGGCACAUGAGGAUCACCCAUGUAAAAA |  |  | 46.6 nM | 95.1 nM |
| CGUGUGUGAGGAUAUGACAAUGGUAUCUUCGGAUACCAUUGUCAGAAGGUACAUGAGGAUCACCCAUGUAGAUC |  |  | 37.7 nM | 70.3 nM |
| GGGCCGAAAGGCCCGCGGGCCCGGCAGGAUAUACAUGAGGAUCACCCAUGUCCGGCGAAAGCCGGGUAGAAGGGCCGGGCCCGC |  |  | 4.98 nM | 5.29 nM |
| CACUGCAUGUAAGGAUAUCGACUGGAAUACAGUCGAGAAGGUACAUGAGGAUCACCCAUGUAAGCAGUGAAUAAUAAUAAUAAU |  |  | 12.1 nM | 23.4 nM |
| GCCAUCGCAUGAGGAUAUGGACAGGUUUCCUGUCCAGAAGGCAUGUCAUAAGACAUGAGGAUCACCCAUGUAGUUAAGAUGGCA | 908 nM | 45.9 nM |  |  |
| AAAAACAUAGGAUAUACAUGAGGAUCACCCAUGUUAAAAUAAAGAAAGGGAGAAAUAAGUAGAAGGAUGAAAAA |  |  | 37.7 nM | 40.2 nM |
| AUCAUGUAAGGAUAUCUUACAUGUGACUUCGGUCACAGUUAAGAGAAGGUACAUGAGGAUCACCCAUGUAUAAC |  |  | 28 nM | 45.3 nM |
| UGAUAGGACAGAGGAUAUACGUGCUAGAGAUACUAGCAAAGUUUCCUCACAUGAGGAUCACCCAUGUAGAAGGCUGUCCUAUCU |  |  | 24.9 nM | 521 nM |
| ACUAUACGAGGAUAUACUGUCGGGCCUCAGACAUAAAUAAGACAUGAGGAUCACCCAUGUAGAAGGCGUUUACU |  |  | 52.6 nM | 114 nM |
| CGCACUUAGCGAGGAUAUGUUAAACAUGAGGAUCACCCAUGUGAUUUAGUAUCAAUAUUAGUGAAACAGAAGGCGCUUAGUGCG |  |  | 14 nM | 13.2 nM |

| Sequence | apparent Kd [1] | apparent Kd [2] | apparent Kd [3] | apparent Kd [4] |
| --- | --- | --- | --- | --- |
| UGGACCGAGCUGUCGGUUGACUCUUAGGAUAUGACAUGAGGAUCACCCAUGUGGGAUCUAAAUUGUCAGAAGGAGGGUUCUGGG |  |  | 283 nM | 51.4 nM |
| AAUAUAGAGCUGGAAUAAAACAUCACAUGAGGAUCACCCAUGUAGGAUAUCAGCACGAUAAGUGCUGAGAAGGACAUCCAGCUC |  |  | 14.9 nM | 14.1 nM |
| UACAACUUCGUAGGAUAUGUAUAUAAUUUCUACAUGAGGAUCACCCAUGUUAGCAUUUUUUAUUGACAGAAGGACGUAAUCUAA | 7.55 nM | 5.89 nM |  |  |
| CACGUCCACACAGGAUAUGCUGGACUUUGUCCAGCAGAAGGGUGACAUGAGGAUCACCCAUGUAAAAGGACGUGUAUAUUUAAU | 819 nM | 62.1 nM |  |  |
| GUACAUGAGCAGAAGGGCAUUUAAUUAGAUUUUUAUGUUGAUCAGAAAUGCAGGAUAUGUUAAACAUGAGGAUCACCCAUGUAC | 218 nM | 24.1 nM |  |  |
| AGGGAGUUAGGAUAUGCUGCUCGUCACUUGCGUGAUGAGUAGCAGAAGGAACAUGAGGAUCACCCAUGUAAAAA |  |  | 31.2 nM | 30.3 nM |
| GCGUUAGUAUCACAUGUAUUACAUGAGGAUCACCCAUGUUACUAGGAUAUGUAUUAGAAUUAUCAACAGAAGGAGUAAUAACGC |  |  | 12.6 nM | 20.3 nM |
| AAAUUCUGAGGAUAUCGAUGUUUGUACAUGAGGAUCACCCAUGUCCUUUUUAUUUAAUCCCGAGAAGGCAGUGUAU |  |  | 29 nM | 25.8 nM |
| GGUUUGGGAGGAUAUGGCUUGUUUGACAUGAGGAUCACCCAUGUAAGUGGAUCUUCCGGGCCAGAAGGCUCGGGCC |  |  | 104 nM | 188 nM |
| AAUUGGAUCCAGAAGGCAUGGACGACCCGUCACAUUAACAUGAGGAUCACCCAUGUCAAAAGACAUGAGGAUAUGGAUCCUAAA | 752 nM | 31.8 nM |  |  |
| AAGCGAGGGACAGGAUAUGCGGCGAAACUCGCCGCAGAAGGGUCGACAUGAGGAUCACCCAUGUCCUUACGCUCCAAGUAAAGG | 216 nM | 436 nM |  |  |
| GUGCAUUACGAGAAGGCGUACUGGUGAAUAUAAAACGACAAAGGUACAUGAGGAUCACCCAUGUACGAGGAUAUCGAUUUGGCU |  |  | 11 nM | 39.7 nM |
| UGCUUCGUGUAAGGAUAUGCAGCCGUUUCGGCUGCAGAAGGUACUAUAAUACAUGAGGAUCACCCAUGUCUCUCGCUUUGCGGG | 63.6 nM | 29.4 nM |  |  |
| AAACAGCGAGAUAAUAAUGAUUACAUGAGGAUCACCCAUGUAUAGGAUAUCGUCAGGAAUACUGACGAGAAGGAUACAACGCUG |  |  | 16 nM | 26.5 nM |
| AAAUAGUUAGGAUAUACAUGAGGAUCACCCAUGUGGACUGAUGGCGCUUGAUUCAGUGGUAGAAGGGACUCAAA |  |  | 45.9 nM | 69.2 nM |
| CAGGUAGACUGAGGAUAUACAUGACUUAGUCUAUCUAGGUCAUUAACCACAUGAGGAUCACCCAUGUAGAAGGCAGUCUGCCUG |  |  | 16.3 nM | 19.6 nM |
| GUUCUGCCUCCUGCCGGAACAUGAGGAUCACCCAUGUUGCCUGAGGAUAUCCUAUGGCGUCCACAGGAGAAGGCAGGCAGCAUA |  |  | 18.6 nM | 19.6 nM |
| AGAAACUACGAGAAGGACAUAUGACCAAGACUAAACAUGAGGAUCACCCAUGUAGGAUAUCGUAGUUUCAGGAUCGUGAGAUCA |  |  | 5.81 nM | 12.2 nM |
| AAAACAUGAGGAUCACCCAUGUAAAUAUCGGUUAAUUGUUGUGAGGAUAUACUAAAUUUUAAGAAGUAGAAGGCACUGGGUACA |  | 23.9 nM |  |  |
| UAGAAGUCAGGAUAUCCUGCUCGUCACUUGCGUGAUGAGUAGGAGAAGGGACAUGAGGAUCACCCAUGUAAAGA |  |  | 53.8 nM | 53.4 nM |
| GUCGUGUGAGGAUAUGGAUAGACGCAGUGACAGUCAGCGACCUAGAAGGCACAUGAGGAUCACCCAUGUAUGUG |  |  | 47.2 nM | 100 nM |
| GCACUUAGAGUUGAACCGUUUCGAACAUGAGGAUCACCCAUGUAGGAUAUGCUAAUAGUAUUGAAGCAGAAGGACAAUAAGUGC |  |  | 6.43 nM | 6.05 nM |
| AUUAUGACCGAGUUAUAACUCUAAACAUGAGGAUCACCCAUGUAGGAUAUCAGCACGAUAAGUGCUGAGAAGGACAUCUCGGUC |  |  | 16.4 nM | 18.1 nM |
| ACAUGAGGAUCACCCAUGUUAAACGAGGAUAUUUGACUGCACAUGAGGUUCACCCAUGUUCUGCCGAAGAAGGUGUAAAUAAUU | 39.2 nM | 31.2 nM |  |  |

— the EternaBench riboswitch data
